The list is not random: actives were taken first. Their share in the collection is about 4.1%.
UBC13 inh: blocks human UBC13 polyubiquitin chain formation | inhibition, % at 20 µM | TR-FRET | 0.47% of 330,000 active | P61088; in the data active = inhibition above about 45%, passing the limit was not always enough; inconclusive = no clear call, values can overlap the other calls
Mdm2-MdmX inh: inhibitors of human Mdm2/MdmX interaction. inhibition, % at 8 µM. 3% of 330,000 active. O15151+Q00987. SaOS-2 split-luciferase Mdm2/MdmX complementation, luminescence;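 active = inhibition of at least 50% at 8 µM in the primary screen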
XBP1 UPR activ: activators of adaptive arm of unfolded protein response (XBP1). CHO-XBP1 luciferase reporter, IRE1-XBP1 UPR activation, luminescence; percent of tunicamycin response, DMSO as zero. activation, % at 20 µM. 0.33% of 330,000 active;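 active = versus positive control, 20 µM dose yields 30% or more activation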
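Assay system: CHO-XBP1 luciferase reporter cells; Schedule: 6 h treatment, 37 °C; Detection: glow luminescence from Steady-Glo reagent; Benchmarks: high control tunicamycin 10 µg/mL final, low control DMSO vehicle only.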
Apaf1 inhib: blocks human Apaf-1 apoptosome activity; O14727; reconstituted apoptosome caspase-3 activity, DEVD-Rh110 fluorescence; inhibition, % at 20 µM; AID 489030; 0.71% of 330,000 active; active = inhibition of at least 40% at 20 µM
Target sequence (O14727 whole entry, looked up): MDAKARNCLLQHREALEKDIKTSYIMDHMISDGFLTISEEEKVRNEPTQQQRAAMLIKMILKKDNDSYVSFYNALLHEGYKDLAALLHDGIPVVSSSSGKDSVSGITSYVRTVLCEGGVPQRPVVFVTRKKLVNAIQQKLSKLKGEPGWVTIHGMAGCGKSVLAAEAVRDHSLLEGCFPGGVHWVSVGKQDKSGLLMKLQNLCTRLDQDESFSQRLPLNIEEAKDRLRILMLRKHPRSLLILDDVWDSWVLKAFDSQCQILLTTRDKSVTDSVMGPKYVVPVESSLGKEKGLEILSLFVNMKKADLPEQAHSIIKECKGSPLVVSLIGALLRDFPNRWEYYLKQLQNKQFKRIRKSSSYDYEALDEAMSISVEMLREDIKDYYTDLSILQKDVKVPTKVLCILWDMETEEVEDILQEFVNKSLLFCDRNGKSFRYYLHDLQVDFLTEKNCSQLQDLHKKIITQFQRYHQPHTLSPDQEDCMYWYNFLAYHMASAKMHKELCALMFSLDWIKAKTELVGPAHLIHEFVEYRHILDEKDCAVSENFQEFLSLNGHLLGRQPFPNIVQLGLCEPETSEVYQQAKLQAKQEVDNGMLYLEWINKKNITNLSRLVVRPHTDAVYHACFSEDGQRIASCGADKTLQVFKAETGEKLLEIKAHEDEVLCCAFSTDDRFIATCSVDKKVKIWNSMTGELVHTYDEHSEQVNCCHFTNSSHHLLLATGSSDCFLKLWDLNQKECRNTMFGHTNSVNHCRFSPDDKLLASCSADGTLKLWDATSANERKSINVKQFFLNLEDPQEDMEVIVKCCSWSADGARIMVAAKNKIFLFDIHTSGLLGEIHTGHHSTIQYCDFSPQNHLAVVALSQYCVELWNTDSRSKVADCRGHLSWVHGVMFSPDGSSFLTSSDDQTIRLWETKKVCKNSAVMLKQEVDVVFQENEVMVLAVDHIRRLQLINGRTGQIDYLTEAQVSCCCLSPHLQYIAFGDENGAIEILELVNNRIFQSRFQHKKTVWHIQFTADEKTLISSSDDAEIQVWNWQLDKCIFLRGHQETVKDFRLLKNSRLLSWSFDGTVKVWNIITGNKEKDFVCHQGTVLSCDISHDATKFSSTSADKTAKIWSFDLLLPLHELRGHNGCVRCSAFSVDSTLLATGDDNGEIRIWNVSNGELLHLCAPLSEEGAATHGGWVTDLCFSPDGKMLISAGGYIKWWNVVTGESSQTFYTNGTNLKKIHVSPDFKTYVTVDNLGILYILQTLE
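Assay system: Apoptosome proteins | Medium: pH 7.5 Hepes buffer with CHAPS, BSA, DTT | Also added: Cytochrome c and DEVD-Rh110 substrate | Times: 30 min plus 50 min, RT | Detection: Rhodamine 110 fluorescence at Ex 480/Em 540 nm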
UPR CHOP act: apoptotic UPR (CHOP) activation; CHO-CHOP luciferase reporter, luminescence; percent of tunicamycin response over DMSO baseline; activation, % at 10 µM; 0.34% of 330,000 active; AID 449763;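 active = at 10 µM dose, activation of 40% or more, normalized to positive control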
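Dosing – one dose, 10 µM in 0.5% DMSO · System – CHO-CHOP cells, stable luciferase reporter of PERK-eIF2a-CHOP signalling · Input – 500 cells/well · Control set – tunicamycin 10 µg/mL final as positive, DMSO-only wells as negative · Timing – 6 h compound treatment, 37 °C · Measure – % activation vs tunicamycin · Technique – luminescence read with Steady-Glo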
Mdm2 MdmX conf: confirmation of human Mdm2/MdmX interaction inhibitors; shares compounds with Mdm2-MdmX inh; Mdm2-MdmX binding, luminescent assay; inhibition, % at 8 µM; 55% of 10,000 active; in the data active = inhibition above about 40%
FLuc counter: counter-screen for Mdm2/MdmX inhibitors: full-length luciferase; 77% of 6,200 active; inhibition, % at 8 µM; shares compounds with Mdm2-MdmX inh; SaOS-2 full-length luciferase counterscreen, luminescence;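 active = mean inhibition at 8 µM reaching about 37%, which flags the compound as non-specific, limit read from the data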;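 note: p53-null SaOS-2 cells with luciferase driven by a doxycycline-inducible promoter; compound on cells about two nights before reading with doxycycline added after day one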
A number is an active result; 0 = inactive; ? = inconclusive; - = no result shown.

SMILES	UBC13 inh	Mdm2-MdmX inh	XBP1 UPR activ	Apaf1 inhib	UPR CHOP act	Mdm2 MdmX conf	FLuc counter
O=C(CCCN1C(=O)S/C(=C/C=C/c2ccccc2)C1=O)Nc1ccc(C(=O)O)cc1	0	0	0	0	0	-	-
Cc1cccc(NC(=O)c2c([N+](=O)[O-])cnn2C)c1	0	0	0	0	0	-	-
N#C/C(=N/O)c1nc(-c2ccc(F)cc2)cs1	0	0	0	0	0	-	-
Nc1ccc(C(=O)OCCc2ccccc2)cc1	0	0	0	0	0	-	-
COC(=O)C1=C(C(=O)OC)[C@@H]2N(Cc3ccccc3)c3ccccc3[C@@]23C[C@@H](C(=O)OC)N(C(=O)c2ccc(Br)cc2)C3=N1	0	96	0	0	0	86	53
Cc1ccc(-c2ccc(SCC(=O)N3CCc4ccccc43)nn2)cc1	0	0	0	0	0	-	-
Cn1nc(-c2ccc(N3CCOCC3)c(NS(=O)(=O)c3ccccc3)c2)c2ccccc2c1=O	0	64.5	0	0	0	0	-
C#CCOCCOCCOCCNc1nc(N2CCN(C(=O)[C@H](CC(N)=O)n3cc(C(N)[C@@H](C)CC)nn3)CC2)nc(N2CCN(C(=O)[C@H](CCCCN)n3cc([C@@H](N)CC(N)=O)nn3)CC2)n1 (some centres not stated)	0	0	0	0	0	-	-
CNc1ccccc1C(=O)OC(C)C(=O)Nc1ccc(Cl)cn1 (configuration not stated)	0	91	0	0	0	83	113
C=CCN1c2ccccc2[C@]23C[C@@H](C(=O)OC)N(C(=O)c4ccc(Br)cc4)C2=NC(C(=O)OC)=C(C(=O)OC)[C@H]13	0	96	0	0	0	68	53
C[C@]12c3[nH]c4ccc(Cl)cc4c3CCN1C(=O)[C@@H](CC(=O)NCc1cccc(C(F)(F)F)c1)C[C@@H]2C(=O)N1CCCCC1	-	81.3	0	0	0	0	-
Cc1ccc2c(c1)C(=O)C(=O)N2CCCOc1ccccc1C	0	0	0	0	0	-	-
CC1=CC(=O)C(C(C)C)=C/C1=N/OS(=O)(=O)c1ccccc1	0	100.2	0	0	0	0	42.0
CCCC(=O)NC(c1ccccc1Cl)c1c(O)ccc2ccccc12 (configuration not stated)	0	0	0	0	0	-	-
Cc1onc(-c2c(Cl)cccc2Cl)c1COC(=O)c1ccc(Cl)cc1	0	0	0	0	0	-	-
O=C(C1=C[C@H](c2coc3ccccc3c2=O)C[C@H](OCc2ccc(CO)cc2)O1)N1CCN(Cc2ccc3c(c2)OCO3)CC1	0	0	0	0	0	-	-
Cc1nn(CC(=O)Nc2ccc3c(c2)oc2ccccc23)c(=O)c2ccccc12	0	77	0	0	0	0	-
CC(=O)N/C(=N/c1nc(C)cc(C)n1)Nc1ccc(NC(C)=O)cc1	0	0	0	0	0	-	-
O=C(Nc1cc(Cl)ccc1O)C1CC(c2ccccc2Cl)=NO1 (configuration not stated)	0	0	0	0	0	-	-
O=C(Nc1ccc(F)c(Cl)c1)N1CCCCCC1	0	0	0	0	0	-	-
O=C(/C=C/c1ccco1)Nc1ccc(Oc2ccc(Cl)cc2)cc1	0	55	0	0	0	60	40
Oc1cc2c(cc1CN1CCc3ccccc3C1)OCO2	0	0	0	0	0	-	-
Cc1ccc(NC(=O)c2cnc(SCC(=O)c3ccccc3)n(C)c2=O)cc1	?	0	0	0	0	-	-
CC(C)C1Nc2ccc(S(N)(=O)=O)cc2C2C=CCC21 (configuration not stated)	0	0	0	0	0	-	-
COc1ccc(Cl)cc1NC(=O)CN1CCN(Cc2ccccc2)CC1	0	0	0	0	0	-	-
Cc1ccc(N(C)S(=O)(=O)c2cccc(C(=O)NCC(c3cccs3)N3CCOCC3)c2)cc1 (configuration not stated)	0	0	0	0	0	-	-
CC(C)C(=O)NC(c1cccc([N+](=O)[O-])c1)c1ccc2cccnc2c1O (configuration not stated)	0	81.1	0	0	0	90.2	52.0
O=C(COc1ccc(-c2ccccc2)cc1)N1CCN(S(=O)(=O)Cc2ccccc2)CC1	0	57	0	0	0	59	75
O=C(CCN1C(=O)C2CCCCC2C1=O)Nc1ccc(Br)cc1F (configuration not stated)	0	0	0	0	0	-	-
